# Measured values reported in ChEMBL document CHEMBL1135925, “Exploration of the pharmacophore of 3-alkyl-5-arylimidazolidinediones as new CB(1) cannabinoid receptor ligands and potential antagonists: synthesis, lipophilicity, affinity, and molecular modeling” (J Med Chem, 2002).
# Tests used:
# [1] = Capacity factor (log Kw) was measured; format: ADME; details: RP-HPLC, methanol/phosphate buffer pH 7.4, extrapolated to 0% methanol
# How it was run: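 RP-HPLC on a C18 column (250 mm × 4.6 mm, 5 μm particles), UV detection at 250 nm. Four mobile phases of methanol/0.1 M phosphate buffer pH 7.4 (90:10, 80:20, 75:25, 70:30 v/v). k' = (tr − t0)/t0, with t0 the column dead time. Calibrated against reference solutes of known log P (0.64–3.30), and log kw indices correlated with log P.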
# [2] = Lipophilicity (calculated by CLIP)
# [3] = target: Cannabinoid receptor 1 (Homo sapiens) (UniProt P21554); test: Percent displacement of [3H]-SR-141716A, by compound at 10 uM, in transfected CHO cells expressing the human cannabinoid receptor 1.; format: cell-based
# How it was run: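 Membranes (60 μg) from CHO cells expressing human CB1, cultured in Ham F12 with 10% FCS and G418. Test compound screened at 10 μM against 1 nM [3H]-SR-141716A, 1 h at 30 °C, in 50 mM Tris-HCl pH 7.4 with 3 mM MgCl2, 1 mM EDTA and 0.1% BSA. Nonspecific binding defined with 10 μM WIN-55,212-2 or CP-55,940. PEI-treated GF/C filtration, scintillation counting, triplicates, n = 3–5.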
# Cannabinoid receptor 1 (Homo sapiens), sequence (P21554 whole entry): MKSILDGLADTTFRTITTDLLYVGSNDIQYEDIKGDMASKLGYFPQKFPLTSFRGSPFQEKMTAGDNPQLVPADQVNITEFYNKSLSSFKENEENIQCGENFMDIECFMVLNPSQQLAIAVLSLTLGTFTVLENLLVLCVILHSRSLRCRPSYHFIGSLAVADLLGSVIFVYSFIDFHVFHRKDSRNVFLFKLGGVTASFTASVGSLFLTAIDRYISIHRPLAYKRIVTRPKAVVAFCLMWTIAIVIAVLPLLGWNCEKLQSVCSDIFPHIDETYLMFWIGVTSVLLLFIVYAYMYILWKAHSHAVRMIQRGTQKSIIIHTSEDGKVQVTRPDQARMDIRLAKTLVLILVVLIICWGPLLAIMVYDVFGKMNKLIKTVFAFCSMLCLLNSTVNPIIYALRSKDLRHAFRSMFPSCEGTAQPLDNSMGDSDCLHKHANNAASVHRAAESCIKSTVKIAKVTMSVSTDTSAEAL
Log Kw [1],CLIP [2],Displacement [3] [%],SMILES
6.65,7.45,,CCCCCCCN1C(=O)NC(c2ccc(Br)cc2)(c2ccc(Br)cc2)C1=O
3,2.83,,CN(C)CCN1C(=O)NC(c2ccccc2)(c2ccccc2)C1=O
2.35,2.21,< 5,CCCCN1C(=O)NC(Cc2c[nH]c3ccccc23)C1=O (stereo unspecified)
,2.16,,O=C1NC(c2ccccc2)(c2ccccc2)C(=O)N1CCN1CCOCC1
,4.11,,O=C1NC(c2ccccc2)(c2ccccc2)C(=O)N1Cc1ccccc1
,6.5,,CCCCCCCCN1C(=O)NC(c2ccccc2)(c2ccccc2)C1=O
6.14,6.87,,CCCCCCN1C(=O)NC(c2ccc(Br)cc2)(c2ccc(Br)cc2)C1=O
,3.49,,Cc1ccc(C2(c3ccc(C)cc3)NC(=O)N(CCN3CCOCC3)C2=O)cc1
3.08,2.92,59.8,O=C1NC(Cc2c[nH]c3ccccc23)C(=O)N1Cc1cccc2ccccc12 (stereo unspecified)
2.93,3.84,,CCCN1C(=O)NC(c2ccccc2)(c2ccccc2)C1=O

# The remaining lines, values behind:
SMILES,Log Kw [1],CLIP [2],Displacement [3] [%]
CCCCCCCCN1C(=O)NC(c2ccc(F)cc2)(c2ccc(F)cc2)C1=O,,6.94,
O=C1NC(Cc2c[nH]c3ccccc23)C(=O)N1CCc1ccccc1 (stereo unspecified),,2.31,64
CCCCCCCN1C(=O)NC(c2ccc(C)cc2)(c2ccc(C)cc2)C1=O,,7.04,
CCCCCCN1C(=O)NC(c2ccc(F)cc2)(c2ccc(F)cc2)C1=O,,5.81,
CC(C)N1C(=O)NC(c2ccccc2)(c2ccccc2)C1=O,,2.89,< 5
O=C1NC(c2ccc(F)cc2)(c2ccc(F)cc2)C(=O)N1CCN1CCOCC1,,2.81,
CCCCCCN1C(=O)NC(c2ccccc2)(c2ccccc2)C1=O,4.32,5.37,
CCCCCCN1C(=O)NC(c2ccc(OC)cc2)(c2ccc(OC)cc2)C1=O,,5.81,
O=C1NC(c2ccc(Br)cc2)(c2ccc(Br)cc2)C(=O)N1CCN1CCOCC1,4.5,3.86,
CCCCCCCN1C(=O)NC(c2ccc(F)cc2)(c2ccc(F)cc2)C1=O,,6.42,
O=C1NC(c2ccc(Br)cc2)(c2ccc(Br)cc2)C(=O)N1CCCO,,3.76,
COc1ccc(C2(c3ccc(OC)cc3)NC(=O)N(CCN3CCOCC3)C2=O)cc1,,2.73,
CCCCCCN1C(=O)NC(Cc2c[nH]c3ccccc23)C1=O (stereo unspecified),3.17,3.21,28.8
CCCCN1C(=O)NC(c2ccccc2)(c2ccccc2)C1=O,3.46,4.26,
O=C1NC(Cc2c[nH]c3ccccc23)C(=O)N1CCCc1ccccc1 (stereo unspecified),,2.8,44.3
CCCCCCN1C(=O)NC(c2ccc(C)cc2)(c2ccc(C)cc2)C1=O,,6.48,
O=C1NC(c2ccccc2)(c2ccccc2)C(=O)N1CCN1CCCCC1,4.11,3.83,
CCCCCN1C(=O)NC(c2ccccc2)(c2ccccc2)C1=O,,4.8,
CCCCCCCCN1C(=O)NC(c2ccc(Br)cc2)(c2ccc(Br)cc2)C1=O,,7.99,
